How the values were obtained:
[1] = Apparent permeability in MDCK cells; type: ADME, cell-based, Canis lupus familiaris; settings: dog
In short: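 Apparent permeability measured in parental MDCK cells.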

[2] = Unbound clearance in rat at 0.5 mg/kg, iv by LC-MS/MS analysis; type: ADME, organism-based; settings: in vivo
In short: (§1)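 Male rats, n = 2 per group, dosed intravenously at 0.5 mg/kg as a solution in 100% DMSO. Unbound clearance is derived from total clearance.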

[3] = Clearance in rat at 0.5 mg/kg, iv by LC-MS/MS analysis; type: ADME, organism-based; settings: in vivo; in short: as §1
[4] = Fraction unbound in rat plasma at 5 uM measured after 45 mins by LC-MS/MS analysis; type: ADME, cell-free
[5] = Intrinsic clearance in rat liver microsomes at 1 uM measured after 40 mins in presence of NADPH by LC-MS/MS analysis; type: ADME; settings: read-out: CLH
In short: (§2)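 Clearance measured in rat or human liver microsomes. Test compound at 1 μM, microsomal protein at 250 μg/mL.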

[6] = biological target: Sodium channel protein type 5 subunit alpha (Homo sapiens, UniProt Q14524); assay: Inhibition of human Nav1.5 expressed in HEK293 cells assessed as inhibition of sodium current at holding potential of -125 mV measured for 3 to 5 mins by whole cell voltage clamp method; type: cell-based
[7] = Intrinsic clearance in human liver microsomes at 1 uM measured after 40 mins in presence of NADPH by LC-MS/MS analysis; type: ADME; settings: read-out: CLH; in short: as §2
[8] = biological target: Sodium channel protein type 9 subunit alpha (Homo sapiens, UniProt Q15858); assay: Inhibition of human Nav1.7 expressed in HEK293 cells assessed as inhibition of sodium current at holding potential of -125 mV measured for 3 to 5 mins by whole cell voltage clamp method; type: cell-based
[9] = Dissociation constant, pKa of the compound at pH 1.7 to 11.2 by capillary electrophoresis method; type: physicochemical
In short: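 pKa values calculated from capillary electrophoresis data collected over pH 1.7 to 11.2.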

[10] = Apparent permeability in MDCK cells assessed as drug recovery; type: ADME, cell-based, Canis lupus familiaris; settings: dog, read-out: Drug recovery
[11] = Selectivity index, ratio of IC50 for human Nav1.5 expressed in HEK293 cells to IC50 for human Nav 1.7 expressed in HEK293 cells
[12] = Stability in bile duct cannulated Sprague-Dawley rat assessed as parent compound level in bile at 6.67 mg/kg, iv administered through catheter measured after 2 and 4 hrs post dose by LC-MS/MS analysis; type: ADME, organism-based; settings: in vivo
[13] = Drug metabolism in bile duct cannulated Sprague-Dawley rat urine assessed as metabolite formation at 6.67 mg/kg, iv administered through catheter measured after 2 and 4 hrs post dose by LC-MS/MS analysis; type: ADME, organism-based; settings: in vivo

Sequence of Sodium channel protein type 9 subunit alpha (Q15858 whole entry): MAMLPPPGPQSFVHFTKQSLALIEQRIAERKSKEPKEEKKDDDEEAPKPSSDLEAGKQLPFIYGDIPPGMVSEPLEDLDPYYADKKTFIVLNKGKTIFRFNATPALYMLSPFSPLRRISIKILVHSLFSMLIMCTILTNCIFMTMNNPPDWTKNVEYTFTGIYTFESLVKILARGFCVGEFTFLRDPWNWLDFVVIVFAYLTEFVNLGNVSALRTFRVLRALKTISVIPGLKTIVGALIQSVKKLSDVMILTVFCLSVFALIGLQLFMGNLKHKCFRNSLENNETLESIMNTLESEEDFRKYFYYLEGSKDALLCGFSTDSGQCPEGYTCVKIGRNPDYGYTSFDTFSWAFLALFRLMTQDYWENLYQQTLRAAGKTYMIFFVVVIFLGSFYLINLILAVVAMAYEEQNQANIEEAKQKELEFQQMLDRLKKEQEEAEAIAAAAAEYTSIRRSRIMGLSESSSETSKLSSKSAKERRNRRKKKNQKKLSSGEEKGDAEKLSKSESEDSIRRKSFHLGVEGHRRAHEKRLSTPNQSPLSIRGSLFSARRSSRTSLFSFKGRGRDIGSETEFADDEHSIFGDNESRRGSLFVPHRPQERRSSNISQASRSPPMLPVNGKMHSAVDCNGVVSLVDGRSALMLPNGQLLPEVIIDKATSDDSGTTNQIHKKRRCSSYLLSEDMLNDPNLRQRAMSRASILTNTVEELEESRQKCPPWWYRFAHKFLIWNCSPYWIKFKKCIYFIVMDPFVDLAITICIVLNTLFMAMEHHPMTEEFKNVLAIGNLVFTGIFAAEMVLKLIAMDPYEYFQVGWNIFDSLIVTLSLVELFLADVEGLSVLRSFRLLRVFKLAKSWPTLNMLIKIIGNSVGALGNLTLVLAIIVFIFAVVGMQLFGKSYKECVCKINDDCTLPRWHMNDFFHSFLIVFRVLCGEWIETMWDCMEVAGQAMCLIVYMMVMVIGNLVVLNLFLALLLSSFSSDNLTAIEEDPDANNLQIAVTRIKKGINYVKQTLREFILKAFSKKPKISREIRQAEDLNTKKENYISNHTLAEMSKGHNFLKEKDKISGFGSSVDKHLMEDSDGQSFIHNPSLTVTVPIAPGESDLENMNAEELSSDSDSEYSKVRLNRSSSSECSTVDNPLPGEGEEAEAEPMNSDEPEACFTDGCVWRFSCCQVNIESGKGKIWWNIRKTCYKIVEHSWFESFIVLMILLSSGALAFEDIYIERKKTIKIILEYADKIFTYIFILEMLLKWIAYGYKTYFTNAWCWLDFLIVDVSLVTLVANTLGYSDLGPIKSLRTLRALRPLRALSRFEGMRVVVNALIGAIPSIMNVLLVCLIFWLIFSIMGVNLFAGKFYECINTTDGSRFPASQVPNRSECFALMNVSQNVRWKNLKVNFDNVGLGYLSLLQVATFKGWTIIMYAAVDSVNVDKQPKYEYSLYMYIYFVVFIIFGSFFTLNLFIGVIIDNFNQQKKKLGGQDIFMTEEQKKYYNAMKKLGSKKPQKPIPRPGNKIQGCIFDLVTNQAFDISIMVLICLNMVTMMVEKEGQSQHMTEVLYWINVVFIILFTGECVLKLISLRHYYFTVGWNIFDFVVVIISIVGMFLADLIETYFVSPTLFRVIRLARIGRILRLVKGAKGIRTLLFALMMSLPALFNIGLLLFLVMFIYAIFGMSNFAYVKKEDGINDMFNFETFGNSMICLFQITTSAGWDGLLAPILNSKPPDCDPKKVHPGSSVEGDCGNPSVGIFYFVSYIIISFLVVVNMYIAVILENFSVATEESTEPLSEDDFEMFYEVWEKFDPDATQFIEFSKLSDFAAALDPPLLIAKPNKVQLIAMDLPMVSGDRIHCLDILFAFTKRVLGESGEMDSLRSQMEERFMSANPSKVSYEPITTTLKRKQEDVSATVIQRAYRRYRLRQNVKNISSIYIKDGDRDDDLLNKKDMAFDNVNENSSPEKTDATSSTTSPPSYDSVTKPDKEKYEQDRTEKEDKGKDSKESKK
Sequence of Sodium channel protein type 5 subunit alpha (Q14524 whole entry): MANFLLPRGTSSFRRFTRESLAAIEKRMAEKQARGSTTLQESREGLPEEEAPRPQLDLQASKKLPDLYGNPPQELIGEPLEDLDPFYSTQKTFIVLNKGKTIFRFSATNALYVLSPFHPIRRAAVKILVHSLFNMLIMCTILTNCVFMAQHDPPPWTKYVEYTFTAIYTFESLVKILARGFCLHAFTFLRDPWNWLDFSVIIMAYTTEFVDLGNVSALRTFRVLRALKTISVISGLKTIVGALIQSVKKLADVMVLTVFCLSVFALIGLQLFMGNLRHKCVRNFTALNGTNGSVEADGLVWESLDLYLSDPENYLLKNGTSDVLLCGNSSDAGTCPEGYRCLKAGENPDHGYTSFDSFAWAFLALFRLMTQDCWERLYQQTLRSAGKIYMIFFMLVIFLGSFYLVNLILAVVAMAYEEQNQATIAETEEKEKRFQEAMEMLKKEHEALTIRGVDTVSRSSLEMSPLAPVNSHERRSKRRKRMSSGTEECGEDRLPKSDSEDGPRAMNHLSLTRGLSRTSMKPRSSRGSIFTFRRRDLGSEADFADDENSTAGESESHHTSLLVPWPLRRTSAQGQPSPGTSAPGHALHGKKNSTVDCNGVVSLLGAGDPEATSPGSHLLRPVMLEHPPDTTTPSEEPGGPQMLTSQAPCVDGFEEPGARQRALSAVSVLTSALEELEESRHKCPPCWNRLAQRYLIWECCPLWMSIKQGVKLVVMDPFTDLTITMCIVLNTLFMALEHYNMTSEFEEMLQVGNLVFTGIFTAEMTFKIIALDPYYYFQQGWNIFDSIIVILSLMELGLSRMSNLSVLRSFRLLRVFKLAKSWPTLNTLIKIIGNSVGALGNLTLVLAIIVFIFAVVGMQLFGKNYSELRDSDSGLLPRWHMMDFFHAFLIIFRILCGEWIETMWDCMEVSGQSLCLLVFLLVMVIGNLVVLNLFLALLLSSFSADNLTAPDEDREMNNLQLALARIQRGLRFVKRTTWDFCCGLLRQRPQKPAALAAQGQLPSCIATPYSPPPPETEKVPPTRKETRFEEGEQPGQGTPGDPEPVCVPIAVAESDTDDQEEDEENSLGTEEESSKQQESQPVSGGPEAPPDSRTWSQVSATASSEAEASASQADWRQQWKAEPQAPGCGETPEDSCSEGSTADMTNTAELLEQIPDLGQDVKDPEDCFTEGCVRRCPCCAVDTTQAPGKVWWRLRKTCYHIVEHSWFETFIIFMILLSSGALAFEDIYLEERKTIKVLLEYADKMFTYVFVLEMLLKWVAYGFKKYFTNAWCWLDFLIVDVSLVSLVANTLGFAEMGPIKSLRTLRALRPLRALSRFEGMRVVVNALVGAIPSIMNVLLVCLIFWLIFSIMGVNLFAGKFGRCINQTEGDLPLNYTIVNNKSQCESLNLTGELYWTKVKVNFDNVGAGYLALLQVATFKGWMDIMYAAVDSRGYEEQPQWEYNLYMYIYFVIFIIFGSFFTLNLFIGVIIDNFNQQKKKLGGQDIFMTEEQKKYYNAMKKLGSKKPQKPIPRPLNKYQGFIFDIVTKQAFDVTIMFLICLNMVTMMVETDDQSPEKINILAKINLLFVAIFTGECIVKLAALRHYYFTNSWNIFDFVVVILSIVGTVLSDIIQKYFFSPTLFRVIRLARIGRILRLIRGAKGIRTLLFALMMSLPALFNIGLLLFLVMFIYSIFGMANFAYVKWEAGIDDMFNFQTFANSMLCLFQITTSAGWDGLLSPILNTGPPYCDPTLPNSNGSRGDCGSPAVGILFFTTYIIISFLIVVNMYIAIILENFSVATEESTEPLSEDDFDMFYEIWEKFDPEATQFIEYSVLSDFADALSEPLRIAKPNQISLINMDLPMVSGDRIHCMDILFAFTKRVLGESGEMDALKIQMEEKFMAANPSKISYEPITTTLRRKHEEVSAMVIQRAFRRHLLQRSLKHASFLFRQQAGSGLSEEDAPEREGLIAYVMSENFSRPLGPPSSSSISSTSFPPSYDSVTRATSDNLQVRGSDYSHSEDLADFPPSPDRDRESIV

Row | Compound | Papp [1] [×10⁻⁶ cm/s] | CL free [2] [mL/min/kg] | clearance [3] [mL/min/kg] | fraction unbound at 0.75 h, 5 µM [4] | microsomal CLint at 1 µM [5] [µL/min/mg] | IC50 [6] [µM] | microsomal CLint at 1 µM [7] [µL/min/mg] | IC50 [8] [µM] | pKa [9] | recovery [10] [%] | Ratio IC50 [11] | Stability [12] | Drug metabolism [13]
1 | COc1cc(C(F)(F)F)ccc1-c1n[nH]c(=O)c2cc(S(=O)(=O)Nc3nccs3)ccc12 | 3.2 | 2670 | 40 | 0.013 |  |  |  |  |  |  |  |  | 
2 | Cn1nccc1-c1cc(C(F)(F)F)ccc1-c1cccc2cc(S(=O)(=O)Nc3ncns3)ccc12 | < 2 |  | 158 |  | 21 |  |  |  |  |  |  |  | 
3 | COc1cc(C(F)(F)F)ccc1-c1nccc2cc(S(=O)(=O)Nc3nccs3)ccc12 | 34 | 250 | 3 | 0.012 |  | > 30 |  |  |  |  |  |  | 
4 | COc1cc(C(F)(F)F)ccc1-c1cccc2cc(S(=O)(=O)Nc3nccs3)ccc12 | 12 | 817 | 0.817 | 0.001 | 52 | 21 | 25 | 0.59 | 6.7 |  |  |  | 
5 | COc1cc(C(F)(F)F)ccc1-c1cccc2cc(S(=O)(=O)Nc3ncns3)ccc12 | 17 |  | 86.7 | 0.001 | 18 |  | 15 | 0.051 | 3.7 |  |  |  | 
6 | Cc1cc(C(F)(F)F)ccc1-c1cccc2cc(S(=O)(=O)Nc3ncns3)ccc12 | > 5 |  |  | 0.001 | < 14 |  | 15 | 0.048 | 3.6 | < 50 |  |  | 
7 | COc1cc(C(F)(F)F)ccc1-c1cccc2cc(S(=O)(=O)Nc3ccncn3)ccc12 | 27 |  |  | 0.003 | < 14 | > 30 | < 14 | 0.51 |  |  |  |  | 
8 | O=S(=O)(Nc1ncns1)c1ccc2c(-c3ccc(C(F)(F)F)cc3O)cccc2c1 | < 2 |  |  | 0.001 | 18 |  | 25 |  | 3.6 |  |  |  | 
9 | N#Cc1cc(S(=O)(=O)Nc2ncns2)ccc1Oc1ccc(C(F)(F)F)cc1-c1cn[nH]c1 | < 1 |  | 65 |  | 39 | > 30 |  |  |  |  |  |  | 
10 | COc1cc(C(F)(F)F)ccc1-c1cccc2cc(S(=O)(=O)Nc3ccccn3)ccc12 | 9.5 |  |  |  | 25 |  | 16 | > 30 |  |  |  |  | 
11 | COc1cc(C(F)(F)F)ccc1-c1cccc2cc(S(=O)(=O)Nc3cscn3)ccc12 | 27 |  |  |  | < 14 | 21 | < 14 | 1.4 | 7.2 |  |  |  | 
12 | Cn1nccc1-c1cc(C(F)(F)F)ccc1-c1cn(C)c2cc(S(=O)(=O)Nc3ncns3)ccc12 | 1.3 |  | 68.3 |  | 19 | > 30 |  | 0.12 |  |  | >200 |  | 
13 | O=S(=O)(Nc1ncns1)c1ccc2c(-c3ccc(C(F)(F)F)cc3Br)cccc2c1 | > 5 | 1330 | 4 | 0.003 | < 14 | 21 | < 14 | 0.16 | 3.6 | < 50 |  |  | 
14 | COc1cc(C(F)(F)F)ccc1-c1cnnc2cc(S(=O)(=O)Nc3nccs3)ccc12 | 36 | 1350 | 18.3 | 0.014 |  |  |  |  |  |  |  |  | 
15 | Cn1nccc1-c1cc(Cl)ccc1-c1cn(C)c2cc(S(=O)(=O)Nc3ncns3)ccc12 |  |  |  |  |  |  |  |  |  |  |  | Stable | Metabolite_Notdetected
16 | COc1cc(C(F)(F)F)ccc1-c1nccc2cc(S(=O)(=O)Nc3nccs3)cnc12 | 12 |  |  |  |  | > 30 |  |  |  |  |  |  | 
17 | COc1cc(C(F)(F)F)ccc1-c1cccc2cc(S(=O)(=O)Nc3cncs3)ccc12 | 28 |  |  |  | 37 |  | 46 | > 30 |  |  |  |  | 
18 | O=S(=O)(Nc1ncns1)c1ccc2c(-c3ccc(C(F)(F)F)cc3C3=CCNCC3)cccc2c1 | 1.3 |  | 90 | 0.1 | < 14 | > 30 | < 14 | 0.037 | 3.6 |  |  |  | 
19 | COc1cc(C(F)(F)F)ccc1-c1cccc2cc(S(=O)(=O)Nc3ncccn3)ccc12 | 36 |  |  |  | < 14 | > 30 | 17 | 1.5 |  |  |  |  | 

— ChEMBL document CHEMBL3864175, “Sulfonamides as Selective NaV1.7 Inhibitors: Optimizing Potency and Pharmacokinetics to Enable in Vivo Target Engagement” (ACS Med Chem Lett, 2016)
